Data reported in ChEMBL document CHEMBL2040768, “Synthesis, antimicrobial and cytotoxic activities of sulfone linked bis heterocycles” (Eur J Med Chem, 2012).
The source made the active and inactive calls. No cut-off for these calls is given here.

Columns and labels:
Pseudomonas aeruginosa [1] = assay: Antibacterial activity against Pseudomonas aeruginosa at 50 ug/ml after 24 hrs by agar well diffusion method; type: functional; conditions: for zone of inhibition at 50 µg/mL: read-out: DIZ
How it was run: (§1)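 Agar well diffusion. Nutrient plates swabbed with 24 h broth culture of the bacterium; 6 mm wells bored and loaded with DMSO solutions of compound (wells at 50 and 100 per well). Chloramphenicol positive control, DMSO negative control. Plates held 37 °C, 24 h; inhibition zone diameter (mm) measured, mean of duplicates.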

Penicillium chrysogenum [2] = assay: Antifungal activity against Penicillium chrysogenum at 50 ug/ml after 48 hrs by agar well diffusion method; type: functional; conditions: for zone of inhibition at 50 µg/mL: read-out: DIZ
How it was run: (§2)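 Fungal agar well diffusion. Plates swabbed with fungal culture, 6 mm wells filled with DMSO solutions of compound (50 and 100 per well). Ketoconazole positive and DMSO negative controls. Plates incubated 28 °C for 48 h; zone of inhibition diameter (mm) read, average of duplicates.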

Penicillium chrysogenum [3] = assay: Antifungal activity against Penicillium chrysogenum at 100 ug/ml after 48 hrs by agar well diffusion method; type: functional; conditions: for zone of inhibition at 100 µg/mL: read-out: DIZ; how it was run: as §2
Bacillus subtilis [4] = assay: Antibacterial activity against Bacillus subtilis at 50 ug/ml after 24 hrs by agar well diffusion method; type: functional; conditions: for zone of inhibition at 50 µg/mL: read-out: DIZ; how it was run: as §1
Pseudomonas aeruginosa [5] = assay: Antibacterial activity against Pseudomonas aeruginosa at 100 ug/ml after 24 hrs by agar well diffusion method; type: functional; conditions: for zone of inhibition at 100 µg/mL: read-out: DIZ; how it was run: as §1
Klebsiella pneumoniae [6] = assay: Antibacterial activity against Klebsiella pneumoniae at 50 ug/ml after 24 hrs by agar well diffusion method; type: functional; conditions: for zone of inhibition at 50 µg/mL: read-out: DIZ; how it was run: as §1
Staphylococcus aureus [7] = assay: Antibacterial activity against Staphylococcus aureus at 100 ug/ml after 24 hrs by agar well diffusion method; type: functional; conditions: for zone of inhibition at 100 µg/mL: read-out: DIZ; how it was run: as §1
Klebsiella pneumoniae [8] = assay: Antibacterial activity against Klebsiella pneumoniae at 100 ug/ml after 24 hrs by agar well diffusion method; type: functional; conditions: for zone of inhibition at 100 µg/mL: read-out: DIZ; how it was run: as §1
A549 = assay: Cytotoxicity against human A549 cells up to 0.2 mM after 72 hrs by MTT assay
Aspergillus niger [9] = assay: Antifungal activity against Aspergillus niger at 100 ug/ml after 48 hrs by agar well diffusion method; type: functional; conditions: for zone of inhibition at 100 µg/mL: read-out: DIZ; how it was run: as §2
Staphylococcus aureus [10] = assay: Antibacterial activity against Staphylococcus aureus at 50 ug/ml after 24 hrs by agar well diffusion method; type: functional; conditions: for zone of inhibition at 50 µg/mL: read-out: DIZ; how it was run: as §1
Bacillus subtilis [11] = assay: Antibacterial activity against Bacillus subtilis at 100 ug/ml after 24 hrs by agar well diffusion method; type: functional; conditions: for zone of inhibition at 100 µg/mL: read-out: DIZ; how it was run: as §1
Aspergillus niger [12] = assay: Antifungal activity against Aspergillus niger at 50 ug/ml after 48 hrs by agar well diffusion method; type: functional; conditions: for zone of inhibition at 50 µg/mL: read-out: DIZ; how it was run: as §2

Row | SMILES | zone of inhibition at 50 µg/mL (Pseudomonas aeruginosa [1]) | zone of inhibition at 50 µg/mL (Penicillium chrysogenum [2]) | zone of inhibition at 100 µg/mL (Penicillium chrysogenum [3]) | zone of inhibition at 50 µg/mL (Bacillus subtilis [4]) | zone of inhibition at 100 µg/mL (Pseudomonas aeruginosa [5]) | zone of inhibition at 50 µg/mL (Klebsiella pneumoniae [6]) | zone of inhibition at 100 µg/mL (Staphylococcus aureus [7]) | zone of inhibition at 100 µg/mL (Klebsiella pneumoniae [8]) | Activity (A549) | zone of inhibition at 100 µg/mL (Aspergillus niger [9]) | zone of inhibition at 50 µg/mL (Staphylococcus aureus [10]) | zone of inhibition at 100 µg/mL (Bacillus subtilis [11]) | zone of inhibition at 50 µg/mL (Aspergillus niger [12]) | also measured
1 | O=S(=O)(Cc1nnc(CS(=O)(=O)c2c[nH]nc2S(=O)(=O)c2ccccc2)s1)Nc1ccccc1 | 10 mm | 16 mm | 19 mm | 15 mm | 12 mm | 14 mm | 17 mm | 16 mm | inactive | 17 mm | 16 mm | 17 mm | 15 mm | 
2 | O=S(=O)(/C=C/S(=O)(=O)c1ccccc1)Cc1nnc(CS(=O)(=O)Nc2ccccc2)o1 |  |  |  | 12 mm |  |  | 13 mm |  | inactive |  | 10 mm | 14 mm |  | diameter of the inhibition zone (DIZ) (Pseudomonas aeruginosa [1]): inactive; diameter of the inhibition zone (DIZ) (Penicillium chrysogenum [2]): inactive; diameter of the inhibition zone (DIZ) (Penicillium chrysogenum [3]): inactive; diameter of the inhibition zone (DIZ) (Pseudomonas aeruginosa [5]): inactive; diameter of the inhibition zone (DIZ) (Klebsiella pneumoniae [6]): inactive; diameter of the inhibition zone (DIZ) (Klebsiella pneumoniae [8]): inactive; diameter of the inhibition zone (DIZ) (Aspergillus niger [9]): inactive; diameter of the inhibition zone (DIZ) (Aspergillus niger [12]): inactive
3 | O=S(=O)(Cc1nnc(CS(=O)(=O)C2CNN=C2S(=O)(=O)c2ccc(Cl)cc2)o1)Nc1ccc(Cl)cc1 (stereo unspecified) | 17 mm | 22 mm | 24 mm | 17 mm | 19 mm | 22 mm | 18 mm | 24 mm | inactive | 23 mm | 17 mm | 20 mm | 20 mm | 
4 | Cc1ccc(NS(=O)(=O)Cc2nnc(CS(=O)(=O)C3CNN=C3S(=O)(=O)c3ccc(C)cc3)n2N)cc1 (stereo unspecified) | 12 mm | 15 mm | 18 mm | 16 mm | 15 mm | 18 mm | 15 mm | 20 mm | inactive | 16 mm | 13 mm | 18 mm | 13 mm | 
5 | Cc1ccc(NS(=O)(=O)Cc2nnc(CS(=O)(=O)/C=C/S(=O)(=O)c3ccc(C)cc3)o2)cc1 |  |  |  |  |  |  |  |  | inactive |  |  |  |  | diameter of the inhibition zone (DIZ) (Pseudomonas aeruginosa [1]): inactive; diameter of the inhibition zone (DIZ) (Penicillium chrysogenum [2]): inactive; diameter of the inhibition zone (DIZ) (Penicillium chrysogenum [3]): inactive; diameter of the inhibition zone (DIZ) (Bacillus subtilis [4]): inactive; diameter of the inhibition zone (DIZ) (Pseudomonas aeruginosa [5]): inactive; diameter of the inhibition zone (DIZ) (Klebsiella pneumoniae [6]): inactive; diameter of the inhibition zone (DIZ) (Staphylococcus aureus [7]): inactive; diameter of the inhibition zone (DIZ) (Klebsiella pneumoniae [8]): inactive; diameter of the inhibition zone (DIZ) (Aspergillus niger [9]): inactive; diameter of the inhibition zone (DIZ) (Staphylococcus aureus [10]): inactive; diameter of the inhibition zone (DIZ) (Bacillus subtilis [11]): inactive; diameter of the inhibition zone (DIZ) (Aspergillus niger [12]): inactive
6 | O=S(=O)(Cc1nnc(CS(=O)(=O)c2c[nH]nc2S(=O)(=O)c2ccc(Cl)cc2)o1)Nc1ccc(Cl)cc1 | 19 mm | 21 mm | 24 mm | 21 mm | 21 mm | 23 mm | 23 mm | 24 mm | inactive | 23 mm | 20 mm | 22 mm | 20 mm | 
7 | Cc1ccc(NS(=O)(=O)Cc2nnc(CS(=O)(=O)/C=C/S(=O)(=O)c3ccc(C)cc3)s2)cc1 | 14 mm | 20 mm | 23 mm | 21 mm | 16 mm | 23 mm | 20 mm | 25 mm | inactive | 21 mm | 18 mm | 23 mm | 18 mm | 
8 | Cc1ccc(NS(=O)(=O)Cc2nnc(CS(=O)(=O)c3c[nH]nc3S(=O)(=O)c3ccc(C)cc3)s2)cc1 | 8 mm | 11 mm | 13 mm | 10 mm | 11 mm | 13 mm | 14 mm | 15 mm | inactive | 13 mm | 12 mm | 13 mm | 10 mm | 
9 | O=S(=O)(Cc1nnc(CS(=O)(=O)c2c[nH]nc2S(=O)(=O)c2ccccc2)o1)Nc1ccccc1 | 10 mm | 12 mm | 15 mm | 13 mm | 12 mm | 15 mm | 12 mm | 17 mm | inactive | 13 mm | 10 mm | 15 mm | 10 mm | 
10 | O=S(=O)(Cc1nnc(CS(=O)(=O)C2CNN=C2S(=O)(=O)c2ccccc2)s1)Nc1ccccc1 (stereo unspecified) |  |  |  | 14 mm |  |  | 14 mm |  | inactive |  | 12 mm | 16 mm |  | diameter of the inhibition zone (DIZ) (Pseudomonas aeruginosa [1]): inactive; diameter of the inhibition zone (DIZ) (Penicillium chrysogenum [2]): inactive; diameter of the inhibition zone (DIZ) (Penicillium chrysogenum [3]): inactive; diameter of the inhibition zone (DIZ) (Pseudomonas aeruginosa [5]): inactive; diameter of the inhibition zone (DIZ) (Klebsiella pneumoniae [6]): inactive; diameter of the inhibition zone (DIZ) (Klebsiella pneumoniae [8]): inactive; diameter of the inhibition zone (DIZ) (Aspergillus niger [9]): inactive; diameter of the inhibition zone (DIZ) (Aspergillus niger [12]): inactive
11 | O=S(=O)(Cc1nnc(CS(=O)(=O)C2CNN=C2S(=O)(=O)c2ccc(Cl)cc2)s1)Nc1ccc(Cl)cc1 (stereo unspecified) | 22 mm | 28 mm | 31 mm | 25 mm | 23 mm | 25 mm | 27 mm | 28 mm | inactive | 29 mm | 24 mm | 26 mm | 28 mm | 
12 | O=S(=O)(Cc1nnc(CS(=O)(=O)c2c[nH]cc2S(=O)(=O)c2ccc(Cl)cc2)s1)Nc1ccc(Cl)cc1 | 23 mm | 30 mm | 33 mm | 27 mm | 25 mm | 29 mm | 27 mm | 30 mm | inactive | 31 mm | 26 mm | 29 mm | 29 mm | 
